According to publication PMC11754507 (Ophthalmology Science, 2024):

What was measured:
[1] = format: in vivo, human; details: intravitreal
Summary of the method: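 Serum levels pooled from 4 clinical studies in adults with GA or nAMD, after single intravitreal 4, 10 or 20 mg or 15 mg monthly or every other month. LLOQ 0.10 μg/mL; BLQ samples (>20%) handled by M3 method. Vitreous dose compartment, first-order absorption into one serum compartment, first-order elimination; stepwise covariates (forward α=0.05, backward α=0.001); half-lives are median empirical Bayes estimates.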

[2] = system: systemic C3 activation (alternative pathway); details: serum concentration threshold for inhibition of systemic C3 activation; cited from earlier work
[3] = system: systemic C3 activation (classical pathway); details: serum concentration threshold for inhibition of systemic C3 activation; cited from earlier work
[4] = median empirical Bayes estimated

With pegcetacoplan the “VC/F, Transformed Estimate” value ([1]; apparent volume of the central serum compartment, 261 patients with GA or nAMD) was 1.83 L, the “half-life based on the slowest rate process” value [1] was “approximately 2 weeks” and the “absorption half-life (vitreous-to-serum)” value [1, 4] was 13.1 days. For the same substance, the “elimination half-life (serum)” value [1, 4] was 4.51 days, the “KA, Transformed Estimate” value ([1]; vitreous-to-serum absorption rate constant, 261 patients with GA or nAMD) was 0.0528 day⁻¹ and the “half-maximal effective concentration [EC50], alternative pathway” value [2] was 2.77 µg/mL. The “EC50, classical pathway” value [3] was 5.90 µg/mL.
